What was measured:
Format in all cases: functional
Staphylococcus hominis [1] = assay: Antimicrobial activity against methicillin-susceptible coagulase-negative Staphylococcus hominis assessed as susceptible isolates after 24 hrs by broth microdilution method
Mammaliicoccus sciuri [2] = assay: Antimicrobial activity against methicillin-susceptible coagulase-negative Staphylococcus sciuri assessed as susceptible isolates after 24 hrs by broth microdilution method
Method in brief: (§1)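 Clinical isolates from blood, body fluids, pus, sputum or genital secretions, identified conventionally or by Vitek, were tested alongside ATCC 29213 and ATCC 12228 controls. CLSI M7-A6 broth microdilution in Mueller-Hinton broth used twofold dilutions from a 10% DMSO solution and 5 × 10^5 CFU/ml inoculum. Drug-free and uninoculated wells served as controls; incubation was aerobic at 37°C for 24 h. MIC was the lowest concentration with no visible growth.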

Staphylococcus simulans [3] = assay: Antimicrobial activity against methicillin-susceptible coagulase-negative Staphylococcus simulans assessed as susceptible isolates after 24 hrs by broth microdilution method; method in brief: as §1
Staphylococcus hominis [4] = assay: Antimicrobial activity against methicillin-resistant coagulase-negative Staphylococcus hominis after 24 hrs by broth microdilution method
Method in brief: (§2)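 Clinical isolates came from blood, body fluids, genital secretions, pus or sputum, identified conventionally or by Vitek. MICs were run by CLSI M7-A6 broth microdilution in Mueller-Hinton broth with 5 × 10^5 CFU/ml inoculum. Agents were twofold serially diluted, starting from 10% DMSO. Drug-free and uninoculated controls were included. Plates were incubated aerobically at 37°C for 24 h; MIC is the lowest concentration giving no visible growth.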

[5] = system: Staphylococcus epidermidis; assay: Bactericidal activity against methicillin-susceptible coagulase-negative Staphylococcus epidermidis after 24 hrs by plate counting method
Method in brief: (§3)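 Clinical staphylococcal isolates from patient body fluids, blood, genital secretions, pus or sputum; species by conventional methods or Vitek. Twofold dilutions in Mueller-Hinton broth, inoculum 5 × 10^5 CFU/ml, 37°C aerobic 24 h (CLSI M7-A6 microdilution). About 100 μl from each well without visible growth spread on MHA; 37°C 24 h. MBC = lowest concentration giving no growth on agar.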

[6] = system: Staphylococcus haemolyticus; assay: Antimicrobial activity against methicillin-susceptible coagulase-negative Staphylococcus haemolyticus assessed as susceptible isolates after 24 hrs by broth microdilution method
Staphylococcus simulans [7] = assay: Antimicrobial activity against methicillin-resistant coagulase-negative Staphylococcus simulans after 24 hrs by broth microdilution method; method in brief: as §2
[8] = system: Staphylococcus epidermidis; assay: Antimicrobial activity against methicillin-susceptible coagulase-negative Staphylococcus epidermidis assessed as susceptible isolates after 24 hrs by broth microdilution method
[9] = system: Staphylococcus haemolyticus; assay: Antimicrobial activity against methicillin-resistant coagulase-negative Staphylococcus haemolyticus assessed as intermediate resistant isolates after 24 hrs by broth microdilution method
[10] = system: Staphylococcus epidermidis; assay: Bactericidal activity against methicillin-resistant coagulase-negative Staphylococcus epidermidis after 24 hrs by plate counting method
Mammaliicoccus sciuri [11] = assay: Antimicrobial activity against methicillin-resistant coagulase-negative Staphylococcus sciuri assessed as resistant isolates after 24 hrs by broth microdilution method
Mammaliicoccus sciuri [12] = assay: Antimicrobial activity against methicillin-susceptible coagulase-negative Staphylococcus sciuri assessed as resistant isolates after 24 hrs by broth microdilution method
Staphylococcus simulans [13] = assay: Antimicrobial activity against methicillin-resistant coagulase-negative Staphylococcus simulans assessed as resistant isolates after 24 hrs by broth microdilution method
[14] = system: Staphylococcus haemolyticus; assay: Antimicrobial activity against methicillin-resistant coagulase-negative Staphylococcus haemolyticus assessed as resistant isolates after 24 hrs by broth microdilution method
Staphylococcus hominis [15] = assay: Bactericidal activity against methicillin-resistant coagulase-negative Staphylococcus hominis after 24 hrs by plate counting method
[16] = system: Staphylococcus haemolyticus; assay: Antimicrobial activity against methicillin-resistant coagulase-negative Staphylococcus haemolyticus assessed as susceptible isolates after 24 hrs by broth microdilution method
Staphylococcus hominis [17] = assay: Antimicrobial activity against methicillin-resistant coagulase-negative Staphylococcus hominis assessed as susceptible isolates after 24 hrs by broth microdilution method
Staphylococcus simulans [18] = assay: Antimicrobial activity against methicillin-susceptible coagulase-negative Staphylococcus simulans assessed as resistant isolates after 24 hrs by broth microdilution method
[19] = system: Staphylococcus epidermidis; assay: Antimicrobial activity against methicillin-resistant coagulase-negative Staphylococcus epidermidis assessed as resistant isolates after 24 hrs by broth microdilution method
Staphylococcus simulans [20] = assay: Antimicrobial activity against methicillin-susceptible coagulase-negative Staphylococcus simulans after 24 hrs by broth microdilution method; method in brief: as §2
Staphylococcus hominis [21] = assay: Antimicrobial activity against methicillin-resistant coagulase-negative Staphylococcus hominis assessed as resistant isolates after 24 hrs by broth microdilution method
Mammaliicoccus sciuri [22] = assay: Bactericidal activity against methicillin-susceptible coagulase-negative Staphylococcus sciuri after 24 hrs by plate counting method; method in brief: as §3
Staphylococcus aureus [23] = assay: Antimicrobial activity against methicillin-resistant Staphylococcus aureus assessed as resistant isolates after 24 hrs by broth microdilution method
Staphylococcus hominis [24] = assay: Antimicrobial activity against methicillin-susceptible coagulase-negative Staphylococcus hominis assessed as resistant isolates after 24 hrs by broth microdilution method
Staphylococcus simulans [25] = assay: Bactericidal activity against methicillin-susceptible coagulase-negative Staphylococcus simulans after 24 hrs by plate counting method; method in brief: as §3
Mammaliicoccus sciuri [26] = assay: Bactericidal activity against methicillin-resistant coagulase-negative Staphylococcus sciuri after 24 hrs by plate counting method; method in brief: as §3
Staphylococcus hominis [27] = assay: Bactericidal activity against methicillin-susceptible coagulase-negative Staphylococcus hominis after 24 hrs by plate counting method; method in brief: as §3
Mammaliicoccus sciuri [28] = assay: Antimicrobial activity against methicillin-resistant coagulase-negative Staphylococcus sciuri assessed as intermediate resistant isolates after 24 hrs by broth microdilution method
Staphylococcus aureus [29] = assay: Antimicrobial activity against methicillin-resistant Staphylococcus aureus assessed as intermediate resistant isolates after 24 hrs by broth microdilution method
Staphylococcus aureus [30] = assay: Antimicrobial activity against methicillin-susceptible Staphylococcus aureus assessed as susceptible isolates after 24 hrs by broth microdilution method
[31] = system: Staphylococcus haemolyticus; assay: Bactericidal activity against methicillin-susceptible coagulase-negative Staphylococcus haemolyticus after 24 hrs by plate counting method; method in brief: as §3
Mammaliicoccus sciuri [32] = assay: Antimicrobial activity against methicillin-susceptible coagulase-negative Staphylococcus sciuri after 24 hrs by broth microdilution method; method in brief: as §2
Staphylococcus hominis [33] = assay: Antimicrobial activity against methicillin-susceptible coagulase-negative Staphylococcus hominis after 24 hrs by broth microdilution method; method in brief: as §2
Staphylococcus aureus [34] = assay: Antimicrobial activity against methicillin-susceptible Staphylococcus aureus assessed as resistant isolates after 24 hrs by broth microdilution method
[35] = system: Staphylococcus haemolyticus; assay: Antimicrobial activity against methicillin-susceptible coagulase-negative Staphylococcus haemolyticus assessed as resistant isolates after 24 hrs by broth microdilution method
Staphylococcus aureus [36] = assay: Bactericidal activity against methicillin-resistant Staphylococcus aureus after 24 hrs by plate counting method
Staphylococcus hominis [37] = assay: Antimicrobial activity against methicillin-resistant coagulase-negative Staphylococcus hominis assessed as intermediate resistant isolates after 24 hrs by broth microdilution method

GENTAMICIN
128 µg/mL: MBC90 [10] | MBC90 (Staphylococcus hominis [15]) | MBC90 (Mammaliicoccus sciuri [26]) | MBC90 (Staphylococcus aureus [36])
1 µg/mL: MBC50 [5] | MBC50 (Mammaliicoccus sciuri [22]) | MBC50 (Staphylococcus simulans [25]) | MBC50 (Staphylococcus hominis [27]) | MBC50 [31]
8 µg/mL: MIC50 (Staphylococcus hominis [4]) | MIC50 (Staphylococcus simulans [7]) | MBC50 [10] | MBC50 (Staphylococcus hominis [15]) | MBC50 (Mammaliicoccus sciuri [26])
2 µg/mL: MBC (Staphylococcus aureus [36])
63%: Activity (Staphylococcus aureus [23])
0.25 µg/mL: MBC [5] | MBC [10] | MBC (Staphylococcus hominis [15]) | MBC (Mammaliicoccus sciuri [22]) | MBC (Staphylococcus simulans [25]) | MBC (Mammaliicoccus sciuri [26]) | MBC (Staphylococcus hominis [27]) | MBC [31]
64 µg/mL: MIC90 (Staphylococcus hominis [4]) | MBC90 [5] | MIC90 (Staphylococcus simulans [7]) | MBC90 (Mammaliicoccus sciuri [22]) | MBC90 (Staphylococcus simulans [25]) | MBC90 (Staphylococcus hominis [27]) | MBC90 [31] | MBC50 (Staphylococcus aureus [36])
32 µg/mL: MIC90 (Staphylococcus simulans [20]) | MIC90 (Mammaliicoccus sciuri [32]) | MIC90 (Staphylococcus hominis [33])
48%: Activity (Mammaliicoccus sciuri [11]) | Activity (Staphylococcus simulans [13]) | Activity [14] | Activity [19] | Activity (Staphylococcus hominis [21]) | Activity (Staphylococcus aureus [34])
0.125 µg/mL: MIC50 (Staphylococcus simulans [20]) | MIC50 (Mammaliicoccus sciuri [32]) | MIC50 (Staphylococcus hominis [33])
52%: Activity (Staphylococcus aureus [30])
45%: Activity [16] | Activity (Staphylococcus hominis [17])
22%: Activity (Staphylococcus aureus [29])
7%: Activity [9] | Activity (Mammaliicoccus sciuri [28]) | Activity (Staphylococcus hominis [37])
27%: Activity (Mammaliicoccus sciuri [12]) | Activity (Staphylococcus simulans [18]) | Activity (Staphylococcus hominis [24]) | Activity [35]
73%: Activity (Staphylococcus hominis [1]) | Activity (Mammaliicoccus sciuri [2]) | Activity (Staphylococcus simulans [3]) | Activity [6] | Activity [8]
